# KCNK3 inh: human KCNK3 channel inhibition, primary screen | O14649 | CHO-KCNK3 thallium flux, FluxOR fluorescence; active compounds read low | B-score at 10 µM | actives 0.84% (n = 340,000);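 active = B-score under library mean minus 4 SD, starting fluorescence ratio at most library mean plus 5 SD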;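 also: more negative B-score means stronger inhibition of thallium flux through KCNK3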
# hERG protect: shields human hERG channel from block by proarrhythmic agents | Q12809 | CHO-hERG, FluxOR thallium flux, dofetilide IC70 present | activation (rescue from dofetilide block), less the hit threshold, % at 10 µM | actives 0.51% (n = 310,000) | AID 1511;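 active = activation above the mean of controls blocked by dofetilide plus 5 SD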;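 also: thallium influx through hERG after potassium depolarization seen as dye fluorescence rise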
# KCNK9 inh: inhibitors of human KCNK9 two-pore domain potassium channel; actives 1.2% (n = 310,000); B-score at 10 µM; HEK293 KCNK9, FluxOR thallium flux fluorescence; active compounds read low; AID 488922;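 active = ratio B-score over 3 SD below the library mean, with starting fluorescence within 5 SD of its mean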;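 also: negative B-score means less thallium flux so channel inhibition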
# Target sequence (Q9NPC2 whole entry, looked up, the tested form may be a part): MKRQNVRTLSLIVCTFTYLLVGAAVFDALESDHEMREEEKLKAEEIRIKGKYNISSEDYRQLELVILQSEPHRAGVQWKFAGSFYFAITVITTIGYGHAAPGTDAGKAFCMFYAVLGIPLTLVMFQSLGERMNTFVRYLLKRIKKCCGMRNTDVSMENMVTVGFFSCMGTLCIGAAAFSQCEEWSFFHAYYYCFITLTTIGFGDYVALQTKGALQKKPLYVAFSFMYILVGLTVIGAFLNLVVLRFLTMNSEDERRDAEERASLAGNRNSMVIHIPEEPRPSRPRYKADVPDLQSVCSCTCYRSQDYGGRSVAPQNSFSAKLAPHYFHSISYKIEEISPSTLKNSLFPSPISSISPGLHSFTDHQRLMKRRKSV
# KCNQ1 act: human KCNQ1 channel potentiation or activation; P51787; CHO-K1 KCNQ1, thallium flux FluxOR fluorescence; active compounds read high; B-score at 10 µM; actives 0.35% (n = 310,000);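 active = fluorescence ratio B-score, a plate-corrected score, at least three library SD, with initial intensity B-score within 5 SD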
#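 assay system = KCNQ1-transfected CHO-K1 cells | medium = assay buffer with matched DMSO | probe or stimulus = depolarizing K+/Tl+ stimulus, K2SO4 and Tl2SO4 each 12.5 mM in 5x stock | dosing = single dose | incubation = dye 90 min, compound 20 min, room temperature | detection = kinetic FluxOR fluorescence, 10 s baseline plus 110 s post-stimulus | evaluation = ratio B score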
# KCNQ1 block: blocks the human KCNQ1 potassium channel; P51787; CHO-K1 KCNQ1, FluxOR thallium flux fluorescence; active compounds read high; B-score at 10 µM; actives 1.3% (n = 310,000);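 active = compounds whose thallium flux B-score, printed positive for inhibition, exceeds three library SD while starting fluorescence stays within three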;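 also: channel opened by potassium depolarization with thallium stimulus after 20 min compound exposure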
# An asterisk follows results filed as active; i = inactive; · = no result shown. Only some compounds are listed: those with a hit (about 3.1% of all), similar ones and a draw of the others.
SMILES,KCNK3 inh,hERG protect,KCNK9 inh,KCNQ1 act,KCNQ1 block
CCC(=O)Oc1ccc2c(c1)O/C(=C\c1ccco1)C2=O,i,-15.6,i,i,6*
COC(=O)c1sc(S(=O)(=O)NC(Cc2ccccc2)C(=O)O)c(C(=O)OC)c1C (stereo unspecified),i,·,·,·,·
Cn1c(=O)c2nc3ccccc3nc2n(C)c1=O,i,-19.2,i,10*,i
Cc1ccc2c(c1)c1n[nH]c(=S)nc1n2CCc1ccccc1,i,-1.3,i,i,i
CCOC(=O)c1oc2ccc(S(=O)(=O)n3nc(-c4ccc(OC)cc4)cc3N)cc2c1C,i,-6.0,i,9*,i
CC1CCCC(NC(=S)NC(=O)c2ccccc2Br)C1C (stereo unspecified),i,7.2*,i,8*,i
O=C(NC(=S)Nc1cc(C(F)(F)F)ccc1N1CCOCC1)c1ccco1,i,5.7*,i,i,i
O=C(NNC(=S)NC(=O)c1ccccc1)c1cccc([N+](=O)[O-])c1,i,-11.4,i,i,i
CN(C)CCCOC(=O)c1sc2ccccc2c1Cl,i,-8.5,i,i,i
O=C(O)c1ccc(-c2nnc(-c3cccc(Br)c3)o2)cc1,i,-5.6,i,i,i
O=C1/C(=C\c2ccc(O)c(O)c2)C(c2ccccc2)=NN1c1ccccc1,i,-29.4,i,i,6*
NC(=O)CC(NC(=O)c1cccc(Br)c1)c1ccc(NC2CCCCCCCCCCC2)c([N+](=O)[O-])c1 (stereo unspecified),i,-1.7,i,i,i
Cn1c(O)c(N=Nc2nc(-c3ccccc3)cs2)c2ccccc21,i,35.0*,i,60*,i
Cn1ccnc1Sc1cc(NCCCO)c([N+](=O)[O-])c2nonc12,i,-30.6,i,i,6*
CC(C)(C)c1cc(C(C)(C)C)cc(S(=O)(=O)CCc2ccccn2)c1,i,-1.4,i,i,i
CCCCCCCCNC(C)C(O)c1ccc(SC(C)C)cc1 (stereo unspecified),i,-24.9,i,i,6*
CC(C)(C)C(=O)NN=C1CCC(c2ccccc2)CC1 (stereo unspecified),i,-9.7,i,i,i
S=c1[nH]cnc2sc(-c3ccccc3)cc12,i,18.6*,i,132*,i
O=C(COC(=O)[C@H](Cc1ccccc1)NC(=O)c1ccco1)Nc1ccccc1OC(F)F,i,·,·,·,·
C=CC[C@@H]1C=C[C@H](O/N=C/[C@@H](NS(=O)(=O)c2ccc(C)cc2)[C@H](C)/C=C/CC(=O)OC)[C@@H](CO)O1,·,-4.8,i,i,i
O=C1CCC(c2ccccc2)N1c1ccccc1 (stereo unspecified),i,·,·,·,·
CC(C)N(C(=O)COC(=O)c1ccc(Cl)nc1)C(C)C,i,-2.3,i,i,i
CCOC(=O)c1ccc(Oc2nc(NC(C)(C)C)nc(N(C)C)n2)cc1,i,-2.4,i,27*,i
CCCC(=O)Nc1ccc(OCC(O)CNC(C)C)c(C(C)=O)c1 (stereo unspecified),i,-8.6,i,9*,i
Cc1ccc(C(C(=O)NC(C)(C)C)N(Cc2cccnc2)C(=O)C(=O)NC2CCCCC2)o1 (stereo unspecified),i,32.8*,i,i,i
SMILES,KCNK3 inh,hERG protect,KCNK9 inh,KCNQ1 act,KCNQ1 block
COc1ccc(CNCCc2ccc(Cl)cc2)cc1OCc1ccccc1,-9.5*,-41.4,i,i,10*
CC1CCN(C(=O)/C(=C/c2ccccc2Cl)c2ccccc2)CC1,i,-12.2,-6.72*,i,i
O=C(c1cc(-c2ccccc2Cl)nc2ccccc12)N1CCC1,i,-17.1,i,i,i
CCOC(=O)C(=O)Cc1cccnn1,i,·,·,·,·
CN(Cc1ccccn1)Cc1cn(Cc2ccccc2)nc1-c1ccc2c(c1)OCO2,i,-10.1,i,i,i
CCOc1cc(C2Nc3ccccc3C(=O)N2c2ccccc2)ccc1O (stereo unspecified),i,-3.8,i,i,i
COc1cccc(-c2nc3ccccc3c(=O)o2)c1,i,-14.1,i,i,i
O=C(Nc1ccc(C(=O)N2CCCCC2)cc1)C1CCCCC1,i,9.1*,i,i,i
Cc1ccc(NC(=O)CN2C(=O)S/C(=C\c3cccn3-c3cccc(C(=O)O)c3)C2=O)c(C)c1,i,5.4*,i,i,i
O=C(/C=C\c1cn(-c2ccccc2)nc1-c1ccccc1)Nc1nccs1,i,-4.5,-7.96*,i,i
c1ccc(CN2CCN(C(c3ccccc3)c3ccccc3)CC2)cc1,i,-9.7,i,i,i
O=C1NC[C@H](Cc2ccccc2)N(CC2CCN(CCCC3CCCC3)CC2)C1=O,i,·,·,·,·
Cc1nc(Cc2ccccc2)sc1CC#N,i,·,·,·,·
O=C(Nc1ccc(Br)c2ccccc12)c1ccc2ccccc2c1O,i,-27.6,i,i,7*
O=C(/C=C/c1cccc([N+](=O)[O-])c1)NCCSCc1cccc(Cl)c1,i,-11.2,-7.7*,i,i
Cc1cc(Cl)ccc1NS(=O)(=O)c1c(C)[nH]c(=O)[nH]c1=O,i,-4.7,i,i,i
O=C(O)c1ccccc1N/N=C/C1=C(N2CCOCC2)C(=C\c2ccccc2)/CC1,i,-22.5,i,i,9*
Cn1nnnc1SCc1ccc(F)cc1,i,-7.9,i,i,i
Cc1cccc(NC(=S)NNC(=O)c2cccc([N+](=O)[O-])c2)c1,i,-18.2,i,i,7*
COc1ccc(C(=O)Nc2ccc(C)cn2)cc1S(=O)(=O)N1CCCc2ccccc21,i,-15.9,i,i,i
CC(=N\NC(=O)c1ccc([N+](=O)[O-])cc1)/C(=N/O)C(=O)Nc1ccccc1,i,-14.4,i,i,6*
CCN(CC)CC(=O)Nc1ccc2c(c1)Nc1ccccc1CC2,i,-2.4,i,8*,i
COc1ccc(OCCCC(=O)Nc2ccc(S(=O)(=O)N3CCOCC3)cc2)cc1,i,·,·,·,·
Cn1c(SCC(=O)N2c3ccccc3Sc3ccc(Cl)cc32)nnc1-c1ccco1,i,·,·,·,·
C[C@@H]1CCC[C@@]2(O[C@H](CCO)C[C@H](O)[C@H]2O)O1,i,-4.4,i,i,i
NC(N)=NN=C1CCCCCCCCCCC1,i,-25.6,i,i,7*
